Blank lines part the entries; values can stand above or below the compound they belong to.
Tests used:
Type in all cases: ADME, organism-based
[1] = AUC (0 to last) in ICR mouse liver at 80 mg/kg, po administered as single dose; design: dose 80 mg/kg, time 0 - last, route oral
[2] = AUC (0 to infinity) in ICR mouse liver at 80 mg/kg, po administered as single dose; design: dose 80 mg/kg, route oral, time infinity
[3] = Ratio of AUC (0 to infinity) in ICR mouse liver to plasma at 80 mg/kg, po administered as single dose; conditions: liver and plasma, read-out: Ratio AUC
[4] = Apparent volume of distribution in ICR mouse plasma at 80 mg/kg, po administered as single dose; conditions: read-out: Vz/F
Method in brief: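 Male ICR mice, 7 weeks old, 23–28 g, received a single intragastric 80 mg/kg dose in DD water (100 μL/20 g). […] Cmax and Tmax came from the concentration–time curves; t1/2 = ln2/kel; AUC by linear trapezoidal rule extrapolated to infinity; MRT = AUMC/AUC.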

AUC(0-t) [1]: 20400 ng·h/mL
Compound: O=c1c2ccc(OCc3ccc(OC(F)(F)F)cc3)cc2[nH]c2cc(F)cc(F)c12

AUC(0-inf) [2]: 19300 ng·h/mL
Compound: O=c1c2ccc(OCc3cccc(OC(F)(F)F)c3)cc2[nH]c2cc(F)cc(F)c12

AUC(0-t) [1]: 11500 ng·h/mL
Compound: O=c1c2ccc(OCc3cccc(C(F)(F)F)c3)cc2[nH]c2cc(F)cc(F)c12

Kp [3]: 112
Compound: O=c1c2ccc(Oc3ccc(OC(F)(F)F)cc3)cc2[nH]c2cc(Cl)cc(F)c12

Vd/F [4]: 290 L/kg
Compound: O=c1c2cc(OCc3ccc(OC(F)(F)F)cc3)ccc2[nH]c2cc(F)cc(F)c12

— ChEMBL document CHEMBL4602727, “Lead Optimization of Second-Generation Acridones as Broad-Spectrum Antimalarials” (J Med Chem, 2020)
